Test results taken from ChEMBL document CHEMBL2407047, “Molecular design, synthesis and biological evaluation of 1,4-dihydro-4-oxoquinoline ribonucleosides as TcGAPDH inhibitors with trypanocidal activity” (Bioorg Med Chem Lett, 2013).

What was measured:
[1] = compound: Cc1ccc2c(=O)c(C(=O)O)cn([C@@H]3O[C@H](CO)[C@@H](O)[C@H]3O)c2c1; assay: (§1) Competitive inhibition of Trypanosoma cruzi glycosomal GAPDH assessed as increase in NAD+ Km by ITC method
How it was run: (§2)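 Enzyme assays were run by isothermal titration calorimetry (ITC), probing the GAPDH NAD+ cosubstrate site and the active site. Affinity is reported as apparent Ki. Mode of inhibition was judged from how NAD+ and G3P KM and Vmax respond. Kinetic models were compared by second-order Akaike's information criterion.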

[2] = compound: COc1ccc2c(=O)c(C(=O)O)cn([C@@H]3O[C@H](CO)[C@@H](O)[C@H]3O)c2c1; assay: as §1; how it was run: as §2
[3] = compound: O=C(O)c1cn([C@@H]2O[C@H](CO)[C@@H](O)[C@H]2O)c2cc(Br)ccc2c1=O; assay: as §1; how it was run: as §2
[4] = compound: O=C(O)c1cn([C@@H]2O[C@H](CO)[C@@H](O)[C@H]2O)c2ccc(Cl)cc2c1=O; assay: as §1; how it was run: as §2
[5] = compound: COc1ccc2c(c1)c(=O)c(C(=O)O)cn2[C@@H]1O[C@H](CO)[C@@H](O)[C@H]1O; assay: as §1; how it was run: as §2
[6] = compound: Cc1ccc2c(c1)c(=O)c(C(=O)O)cn2[C@@H]1O[C@H](CO)[C@@H](O)[C@H]1O; assay: as §1; how it was run: as §2
[7] = compound: O=C(O)c1cn([C@@H]2O[C@H](CO)[C@@H](O)[C@H]2O)c2ccc(Br)cc2c1=O; assay: as §1; how it was run: as §2

B1: Glyceraldehyde-3-phosphate dehydrogenase, glycosomal (Trypanosoma cruzi), P22513 (protein)
chain: MPIKVGINGFGRIGRMVFQALCEDGLLGTEIDVVAVVDMNTDAEYFAYQMRYDTVHGKFKYEVTTTKSSPSVAKDDTLVVNGHRILCVKAQRNPADLPWGKLGVEYVIESTGLFTAKAAAEGHLRGGARKVVISAPASGGAKTLVMGVNHHEYNPSEHHVVSNASCTTNCLAPIVHVLVKEGFGVQTGLMTTIHSYTATQKTVDGVSVKDWRGGRAAAVNIIPSTTGAAKAVGMVIPSTQGKLTGMSFRVPTPDVSVVDLTFTAARDTSIQEIDAALKRASKTYMKGILGYTDEELVSADFINDNRSSIYDSKATLQNNLPKERRFFKIVSWYDNEWGYSHRVVDLVRHMASKDRSARL
Km [1]: 46.9 µM | Km [2]: 67.7 µM | Km [3]: 50 µM | Km [4]: 63.4 µM | Km [5]: 47 µM | Km [6]: 48.5 µM | Km [7]: 62.6 µM
